Calls of active or inactive are those of the source. No cut-off for these calls is given here.
Legend:
[1] = tested on: HeLa; assay: Cytotoxicity against human HeLa cells after 48 hrs by MTT assay; type: functional, cell-based
Outline: (§1)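 MTT assay: […] were plated in DMEM with 10% FBS and incubated for 24 h at 37 °C under CO2. Compounds diluted in culture medium were added alongside a vehicle control for 48 h. MTT (10 µl of a 5 mg/ml stock) was added for a further 4 h. The supernatant was then removed, the formazan dissolved in DMSO, and absorbance read at 540 nm. IC50 was derived.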

[2] = tested on: ACHN; assay: Cytotoxicity against human ACHN cells after 48 hrs by MTT assay; type: functional, cell-based; outline: as §1
[3] = tested on: MCF7; assay: Cytotoxicity against human MCF7 cells after 48 hrs by MTT assay; type: functional, cell-based; settings: MCF7, 48 h; outline: as §1
[4] = tested on: A549; assay: Cytotoxicity against human A549 cells after 48 hrs by MTT assay; type: functional, cell-based; settings: A549, 48 h; outline: as §1
[5] = tested on: DU-145; assay: Cytotoxicity against human DU145 cells after 48 hrs by MTT assay; type: functional, cell-based; settings: DU-145, 48 h; outline: as §1
[6] = tested on: A549; assay: Cell cycle arrest at human A549 cells assessed as accumulation at G0/G1 phase at 2 uM after 48 hrs by propidium iodide-staining-based FACS flow cytometric analysis (reference value: 81.33%); type: functional
[7] = tested on: A549; assay: Induction of apoptosis in human A549 cells assessed as activation of caspase-3 at 2 uM after 48 hrs by ELISA relative to control; type: functional
Outline: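 A549 lung cancer cells exposed to 1 and 2 µM compound for 48 h, with roscovitine as positive control. Pellets lysed for 15 min, and supernatant caspase-3 activity read by a commercial colorimetric kit relative to untreated control. Values are mean ± SD of two experiments run in triplicate.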

[8] = tested on: A549; assay: Cell cycle arrest at human A549 cells assessed as accumulation at sub G1 phase at 2 uM after 48 hrs by propidium iodide-staining-based FACS flow cytometric analysis (reference value: 1.02%); type: functional
[9] = tested on: A549; assay: Cell cycle arrest at human A549 cells assessed as accumulation at S phase at 2 uM after 48 hrs by propidium iodide-staining-based FACS flow cytometric analysis (reference value: 4.48%); type: functional
[10] = tested on: A549; assay: Induction of apoptosis in human A549 cells assessed as DNA fragmentation at 2 uM after 48 hrs by agarose gel electrophoresis; type: functional, cell-based
Outline: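 A549 cells (1×10^6) seeded in six-well plates for 24 h, then exposed to 2 µM compound or roscovitine for 48 h and pelleted. Lysate treated with SDS and RNase-A (2 h, 56 °C), then proteinase K (2 h, 37 °C). DNA precipitated with ammonium acetate/cold ethanol, dissolved in TE, and laddering resolved on 2% agarose gel against a 50 bp marker.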

[11] = tested on: A549; assay: Cell cycle arrest at human A549 cells assessed as accumulation at G2/M phase at 2 uM after 48 hrs by propidium iodide-staining-based FACS flow cytometric analysis (reference value: 13.17%); type: functional

SMILES	IC50 [1] [µM]	IC50 [2] [µM]	IC50 [3] [µM]	IC50 [4] [µM]	IC50 [5] [µM]	Activity [6] [%]	fold change (FC) [7]	Activity [8] [%]	Activity [9] [%]	Activity [10]	Activity [11] [%]
COc1ccc(-c2cc(C(=O)Nc3nc4ccc(OC)cc4s3)nc3cc(-c4ccccc4)nn23)cc1	24.5	38.3	19.1	17.4	7.58						
COc1ccc(-c2cc(C(=O)Nc3nc4cc(C)c(C)cc4s3)nc3cc(-c4ccccc4)nn23)cc1OC	6.76	8.7	2.51	2.95	6.91						
CC[C@H](CO)Nc1nc(NCc2ccccc2)c2ncn(C(C)C)c2n1 [SELICICLIB]	1.81	2.88	3.98	2.18	1.9	46.75	4	7.3	5.26	Active	40.69
COc1ccc(-c2cc(C(=O)Nc3nc4ccc(Cl)cc4s3)nc3cc(-c4ccccc4)nn23)cc1	5.88	7.24	4.89	3.09	5.88						
COc1ccc2nc(NC(=O)c3cc(-c4ccc(OC)c(OC)c4)n4nc(-c5ccccc5)cc4n3)sc2c1	11	13.3	18.7	15.8	14						
COc1ccc(-c2cc(C(=O)Nc3nc4ccccc4s3)nc3cc(-c4ccccc4)nn23)cc1	4.67	1.69	2.23	1.54	2.95						
COc1ccc(-c2cc(C(=O)Nc3nc4ccc(Cl)cc4s3)nc3cc(-c4ccccc4)nn23)cc1OC	9.12	7.76	6.91	6.16	9.33						
COc1ccc(-c2cc(C(=O)Nc3nc4ccc(F)cc4s3)nc3cc(-c4ccccc4)nn23)cc1	41.7	39.3	35.5	11.7	31.4						
Cc1cc2nc(NC(=O)c3cc(-c4ccc(F)cc4)n4nc(-c5ccccc5)cc4n3)sc2cc1C	18.2	33	17	12.6	12.9						
COc1ccc2nc(NC(=O)c3cc(-c4ccc(F)cc4)n4nc(-c5ccccc5)cc4n3)sc2c1	17.3	26.3	24.5	24	15.4						
COc1ccc(-c2cc(C(=O)Nc3nc4ccccc4s3)nc3cc(-c4ccccc4)nn23)cc1OC	8.91	7.94	14.7	5.49	19.1						
O=C(Nc1nc2ccc(Cl)cc2s1)c1cc(-c2ccc(F)cc2)n2nc(-c3ccccc3)cc2n1	9.77	13.8	19.8	6.6	17.6						
COc1cc(-c2cc(C(=O)Nc3nc4cc(C)c(C)cc4s3)nc3cc(-c4ccccc4)nn23)cc(OC)c1OC	8.91	3.8	2.29	2.34	3.71						
COc1ccc2nc(NC(=O)c3cc(-c4cc(OC)c(OC)c(OC)c4)n4nc(-c5ccccc5)cc4n3)sc2c1	8.7	5.24	2.95	2.81	3.98						
COc1ccc(-c2cc(C(=O)Nc3nc4ccc(F)cc4s3)nc3cc(-c4ccccc4)nn23)cc1OC	8.31	8.12	22.4	6.91	18.6						
COc1ccc(-c2cc(C(=O)Nc3nc4cc(C)c(C)cc4s3)nc3cc(-c4ccccc4)nn23)cc1	14.1	22.4	19.7	13.2	12.3						
COc1cc(-c2cc(C(=O)Nc3nc4ccc(F)cc4s3)nc3cc(-c4ccccc4)nn23)cc(OC)c1OC	25.1	32.4	27.5	22.4	25.7						
COc1cc(-c2cc(C(=O)Nc3nc4ccc(Cl)cc4s3)nc3cc(-c4ccccc4)nn23)cc(OC)c1OC	22.4	41.7	30.2	18.2	38.9						
O=C(Nc1nc2ccc(F)cc2s1)c1cc(-c2ccc(F)cc2)n2nc(-c3ccccc3)cc2n1	29.5	35.5	22.9	14.8	22.9						

From ChEMBL document CHEMBL2384939, “Synthesis of pyrazolo[1,5-a]pyrimidine linked aminobenzothiazole conjugates as potential anticancer agents” (Bioorg Med Chem Lett, 2013)
